High-throughput results from PubChem BioAssay.
This is a sample that favours compounds with a hit; in the whole collection about 1.5% have one here.
NR2E3 ag-1: human photoreceptor-specific nuclear receptor agonism; Q9Y5X4; CHO-S Gal4-NCOR/VP16-NR2E3 two-hybrid, luciferase; inhibition of corepressor binding, % at 3.98 µM; 360,000 compounds, 0.35% hits;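 active = inhibition above the mean of all tested compounds plus 3 SD, cut at about 70% in these data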;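 note: 0% = DMSO with NR2E3 transfected cells and 100% = cells lacking NR2E3 construct; higher means lower luciferase signal from less NR2E3 corepressor binding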
PG9 binder: small molecules binding HIV-1 gp120 antibody PG9. TR-FRET gp120-PG9 antibody binding. inhibition, % at 6.7 µM. 360,000 compounds, 0.43% hits. AID 624416; in the data active = inhibition above about 8.5%
NR1D1 modulator: modulators of human Rev-erb alpha DNA binding; P20393; Rev-erbα–FITC-DNA binding, fluorescence polarization, 90 min; activity, % at 10 µM; 370,000 compounds, 0.79% hits; AID 1259318;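 active = activity above about 14%, limit read from the data; passing the limit was not always enough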;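 note: 0% = DMSO wells with 35 nM protein and 100% = DMSO wells with 750 nM protein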
Target sequence (P20393 whole entry, looked up): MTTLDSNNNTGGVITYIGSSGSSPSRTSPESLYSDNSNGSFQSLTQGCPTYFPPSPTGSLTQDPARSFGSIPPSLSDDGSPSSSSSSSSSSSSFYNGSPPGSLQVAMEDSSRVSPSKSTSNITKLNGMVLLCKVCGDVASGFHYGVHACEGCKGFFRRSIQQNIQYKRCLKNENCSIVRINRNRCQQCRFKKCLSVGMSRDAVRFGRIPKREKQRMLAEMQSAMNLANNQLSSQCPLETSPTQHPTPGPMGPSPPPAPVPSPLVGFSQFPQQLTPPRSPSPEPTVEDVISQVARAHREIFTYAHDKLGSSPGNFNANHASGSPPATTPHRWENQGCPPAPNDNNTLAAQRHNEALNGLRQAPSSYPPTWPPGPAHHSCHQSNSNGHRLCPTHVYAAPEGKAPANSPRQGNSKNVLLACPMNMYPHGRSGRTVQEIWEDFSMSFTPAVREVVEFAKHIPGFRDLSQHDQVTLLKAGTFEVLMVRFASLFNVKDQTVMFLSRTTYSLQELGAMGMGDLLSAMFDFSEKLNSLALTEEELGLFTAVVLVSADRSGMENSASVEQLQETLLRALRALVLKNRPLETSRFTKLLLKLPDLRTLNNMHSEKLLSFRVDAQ
NR2E3 ag-2: NR2E3 (human) agonism; Q9Y5X4; GST-NR2E3/biotin-RetCOR TR-FRET, 1536-well; inhibition of corepressor binding, % at 4.78 µM; 320,000 compounds, 0.12% hits; AID 2300;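 active = percent inhibition above the cutoff of mean plus 3 SD of all tested compounds, set per screening campaign, cut at about 20% in these data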;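 note: 0% = DMSO wells and 100% = biotin wells as full block of FRET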
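System: GST-tagged NR2E3 plus biotinylated RetCOR corepressor; Buffer or medium: pH 7.5 Tris-based buffer; Probe or stimulus: RetCOR corepressor, biotinylated, 7 nM; Doses: compound at 4.8 µM, single dose; Schedule: 5 h incubation at 4 °C; Technique: time-resolved FRET; Evaluation: percent inhibition of TR-FRET ratio; Replication: one well per compound, singlicate testing.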
NR2E3 ag confirm-1: confirmation of human NR2E3 nuclear receptor agonists; cell-free NR2E3 corepressor release, TR-FRET, 5 h; 360 compounds, 39% hits; activation (reported as inhibition), % at 3.98 µM; shares compounds with NR2E3 ag-2; in the data active = activation above about 20%
PPARg-NCOR2 ag: PPARg-NCOR2 interaction agonism, NR2E3 counter-screen; shares compounds with NR2E3 ag-2; TR-FRET PPARg-NCOR2 coregulator interaction, biochemical; inhibition, % at 3.98 µM; 360 compounds, 45% hits; AID 504787; in the data active = inhibition above about 20%;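 note: 0% = DMSO vehicle and 100% = wells without protein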
NR2E3 ag confirm-2: NR2E3 agonism confirmed in two-hybrid assay; 2,300 compounds, 51% hits; inhibition, % at 3.98 µM; shares compounds with NR2E3 ag-1; CHO-S mammalian two-hybrid NR2E3-NCOR, luciferase luminescence;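 active = average inhibition above a cutoff equal to the mean inhibition of all tested compounds plus one SD, cut at about 70% in these data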;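 note: 0% = DMSO in NR2E3 cells and 100% = DMSO in cells lacking NR2E3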
VP16 counter: counter-screen for NR2E3 agonists: GAL4-VP16 reporter inhibitors | shares compounds with NR2E3 ag-1 | CHO-S GAL4-VP16 luciferase reporter, luminescence | inhibition, % at 3.98 µM | 2,300 compounds, 29% hits | AID 624379;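 active = mean inhibition above a cutoff equal to the average over all tested compounds plus one standard deviation, cut at about 70% in these data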;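 note: luciferase from a UAS reporter driven by GAL4-VP16 transactivation; 0% = DMSO with VP16-transfected cells and 100% = DMSO with cells lacking VP16; higher means less reporter light so more repression of VP16 activity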
Active calls of the source: *; . = no result given.

SMILES	NR2E3 ag-1	PG9 binder	NR1D1 modulator	NR2E3 ag-2	NR2E3 ag confirm-2	VP16 counter	others
C=C(C)C1CNC(C(=O)O)C1CC(=O)O (stereo unspecified)	.	.	-4	.	.	.
c1ccc(Cn2nnnc2C2CN=C(c3ccccc3)c3ccccc3N2)cc1 (stereo unspecified)	.	.	12	.	.	.
Cc1c(NS(=O)(=O)c2ccccc2)ccc([N+](=O)[O-])c1Cl	85*	0	3	.	96*	84*
COc1ccc(C[C@H]2NC[C@H](O)[C@H]2OC(C)=O)cc1	104*	1	5	1	99*	99*
O=[N+]([O-])C(Br)(CO)CO	.	.	0	.	.	.
Cn1sc(Cl)cc1=O	.	.	5	.	.	.
CC1C(OC(=O)CCC(=O)NC(C)(C)CO)O[C@H]2OC3(C)CC[C@H]4[C@H](C)CCC1C24OO3 (stereo partly specified)	97*	0	2	2	95*	75*
C=C[C@H]1CN2CC[C@H]1C[C@@H]2[C@H](O)c1ccnc2ccccc12	.	.	7	.	.	.
COc1cc(C2c3cc4c(cc3CC3COC(=O)C32)OCO4)cc(OC)c1O (stereo unspecified)	30	0	-2	.	.	.
Cc1ccc(-n2c(=S)[nH]c3ccccc3c2=O)cc1C	-8	0	5	.	.	.
COC(=O)C(c1ccccc1)C1CCCCN1 (stereo unspecified)	.	.	-6	.	.	.
CC1=CC(O)C(O)C2(C)C1CC1OC(=O)C(O)C3C(C)C(O)C4(O)OCC13C42 (stereo unspecified)	-16	.	.	.	.	.
COc1cccc(N=Nc2c(O)[nH]c(=S)[nH]c2=O)c1	-24	-10	5	-1	.	.
CCN(CCNc1ccc([N+](=O)[O-])c2cccnc12)S(=O)(=O)c1ccccc1	-37	1	2	0	.	.
CCOC(=O)[C@]12Cc3cc(Cl)ccc3[C@H]1N(CC(=O)OC)C(=O)c1ccccc12	61	.	.	.	2	12
CC(=O)OCC12CC(OC(=O)CC(C)C)C(C)=CC1OC1C(O)C(OC(C)=O)C2(C)C12CO2 (stereo unspecified)	101*	0	0	.	100*	99*
COc1ccc2c(c1)/C(=C/c1cnc[nH]1)C(=O)N2	81*	-14	1	-11	86*	25
CC(C)NC(C)C	.	.	-1	.	.	.
COC(=O)[C@]12OC[C@]34C([C@@H](O)[C@@H]1O)[C@]1(C)CC(=O)C(O)=C(C)[C@@H]1C[C@H]3OC(=O)[C@H](O)[C@@H]24 (stereo partly specified)	63	-1	2	2	15	11
O=C1NC2C(=CC(O)C(O)C2O)c2cc3c(c(O)c21)OCO3 (stereo unspecified)	102*	0	0	.	100*	99*
CCC(=O)[C@@H](C)[C@@H](O)[C@H](C)C[C@@H](C)C1OC(=O)C[C@@]2(O)CC=C(C)C(O2)C(C)=CCCC[C@H](O[C@H]2C[C@@H](OC(N)=O)[C@H](O)[C@@H](C)O2)C=C[C@H](C)C[C@H]1C (stereo partly specified)	93*	.	.	.	98*	84*
CCOC(=O)[C@]12Cc3cc(Cl)ccc3[C@H]1N(C1CCCCC1)C(=O)c1ccccc12	65	.	.	.	96*	59
O=c1c2ccccc2[nH]c(=S)n1-c1ccc(Br)cc1	-20	4	19	36*	.	.	NR2E3 ag confirm-1=-7;PPARg-NCOR2 ag=-4
CC(C)(C)C(=O)c1cn(CC(=O)NCc2ccco2)c2ccccc12	-96	-1	4	9	.	.
CN(C)C(=S)SSC(=S)N(C)C	95*	-2	-6	-1	11	-3
COC(C)(C)CCC[C@H](C)C/C=C/C(C)=C/C(=O)OC(C)C	.	.	-8	.	.	.
COP(=S)(OC)Oc1cc(Cl)c(Cl)cc1Cl	.	.	4	.	.	.
Oc1ccc2c3c1O[C@@H]1[C@@H](O)CC[C@@]4(O)[C@@H](C2)N(CC2CCC2)CC[C@]314	.	.	8	.	.	.
Cn1ncnc2c(=O)n(C)c(=O)nc1-2	104*	.	.	32*	98*	97*	NR2E3 ag confirm-1=36*;PPARg-NCOR2 ag=66*
CC1CC(NC(=O)C2C3CCC(O3)C2C(=O)O)CC(C)(C)C1 (stereo unspecified)	6	-1	-8	-2	.	.
